Experiments:
Trypanosoma cruzi [1] = test: Antiparasitic activity against Trypanosoma cruzi 320I04 epimastigotes […] after 72 hrs; assay type: functional, organism-based
Procedure, shortened: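 Free parasite forms (T. cruzi 320I04 epimastigotes; L. chagasi MHOM/BR/74/PP75 promastigotes) exposed to compounds for 72 h at 27 °C. IC50/IC90 taken as the concentrations giving 50% or 90% growth inhibition. Values are representative of one experiment out of three.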

[2] = Cytotoxicity against human THP1 cells after 72 hrs by MTT assay; assay type: cell-based; settings: THP-1 cells
Procedure, shortened: (§1)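 Vero or transformed THP-1 cells exposed to a 3-fold compound dilution series, in triplicate, for 72 h at 37 °C. Toxicity read by MTT reduction. CC50/CC90 taken as the concentrations killing 50% or 90% of cells. Values are representative of one experiment out of three.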

[3] = Cytotoxicity against african green monkey Vero cells after 72 hrs by MTT assay; assay type: cell-based; settings: chlorocebus sabaeus; procedure, shortened: as §1
Trypanosoma cruzi [4] = test: Antiparasitic activity against Trypanosoma cruzi 320I04 intracellular amastigotes infected in african green monkey Vero cells after 72 hrs; assay type: functional, organism-based; settings: 320I04, Vero
Leishmania chagasi = test: Antiparasitic activity against Leishmania chagasi MHOM/BR/74/PP75 promastigotes infected in human THP1 cells after 72 hrs; settings: MHOM/BR/74/PP75, THP-1, 72 h
[5] = Selectivity index, ratio of CC50 for human THP1 cells to IC50 for Leishmania chagasi MHOM/BR/74/PP75 promastigotes; assay type: functional, THP-1
Procedure, shortened: (§2)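 SI calculated as Vero CC50 divided by T. cruzi IC50, or THP-1 CC50 divided by L. chagasi IC50. Both values come from 72 h exposures: parasites at 27 °C, mammalian cells at 37 °C with MTT read-out.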

[6] = Selectivity index, ratio of CC50 for african green monkey Vero cells to IC50 for Trypanosoma cruzi 320I04 epimastigotes; assay type: functional; procedure, shortened: as §2
[7] = Selectivity index, ratio of CC50 for african green monkey Vero cells to IC50 for Trypanosoma cruzi 320I04 intracellular amastigotes; assay type: functional

Row | Compound | IC50 (Trypanosoma cruzi [1]) | IC90 (Trypanosoma cruzi [1]) | IC50 (Trypanosoma cruzi [4]) | IC90 (Trypanosoma cruzi [4]) | IC50 (Leishmania chagasi) | IC90 (Leishmania chagasi) | CC50 at 72 h [2] | CC90 at 72 h [2] | CC50 at 72 h [3] | CC90 at 72 h [3] | Ratio CC50/IC50 [5] | Ratio CC50/IC50 [6] | Ratio CC50/IC50 [7]
1 | COc1cccc([C@@H]2C[C@H](O)Cc3ccc4ccccc4c3N2)c1 | 14 µM | 48.5 µM | 24.3 µM | > 30 µM | 17.9 µM | 58.7 µM | 195 µM | > 300 µM | 97.6 µM | > 200 µM | 10.9 | 7 | 4
2 | Cc1cccc([C@@H]2C[C@H](O)Cc3ccc4ccccc4c3N2)c1 | 16.5 µM | 42.7 µM | 33.4 µM | > 30 µM | 41.4 µM | 134 µM | 89.9 µM | 116 µM | 87.4 µM | > 250 µM | 2.2 | 5.3 | 2.6
3 | Clc1ccc([C@@H]2C[C@@H]3Cc4ccc5ccccc5c4N2O3)c(Cl)c1 | 52.7 µM | > 250 µM | > 250 µM | > 250 µM | 22.1 µM | 45.8 µM | > 250 µM | > 250 µM | 55 µM | > 250 µM | >11.3 | 1 | <0.2
4 | Fc1ccc([C@@H]2C[C@@H]3Cc4ccc5ccccc5c4N2O3)cc1 | 90.5 µM | > 300 µM | > 100 µM | > 100 µM | 70.4 µM | 113 µM | > 300 µM | > 300 µM | > 300 µM | > 300 µM | >4.3 | >3.3 | >3

Further compounds by falling IC50 (Trypanosoma cruzi [1]), results first:

Row | IC50 (Trypanosoma cruzi [1]) | IC90 (Trypanosoma cruzi [1]) | IC50 (Trypanosoma cruzi [4]) | IC90 (Trypanosoma cruzi [4]) | IC50 (Leishmania chagasi) | IC90 (Leishmania chagasi) | Compound | CC50 at 72 h [2] | CC90 at 72 h [2] | CC50 at 72 h [3] | CC90 at 72 h [3] | Ratio CC50/IC50 [5] | Ratio CC50/IC50 [6] | Ratio CC50/IC50 [7]
5 | 38.8 µM | 105 µM | 16.2 µM | 83.4 µM | 35.4 µM | 43.1 µM | Clc1ccc([C@@H]2C[C@@H]3Cc4ccc5ccccc5c4N2O3)cc1 | > 300 µM | > 300 µM | 287 µM | > 300 µM | >8.5 | 7.4 | >17.7
6 | 3.2 µM | 24.8 µM | > 100 µM | > 100 µM | 25.9 µM | 52.9 µM | O[C@@H]1Cc2ccc3ccccc3c2N[C@H](c2ccc(Cl)cc2)C1 | 36.2 µM | 122 µM | 95 µM | > 250 µM | 1.4 | 29.7 | <1

Source: ChEMBL document CHEMBL1154008, “Synthesis and in vitro activity of new tetrahydronaphtho[1,2-b]azepine derivatives against Trypanosoma cruzi and Leishmania chagasi parasites” (Bioorg Med Chem Lett, 2009)
